Laboratory results as given in publication PMC2156157 (The Journal of Cell Biology, 1999).
Ends that are not written are not given here. * marks the point of attachment. Biotin = O=C1N[C@H]2[C@H](CS[C@H]2CCCCC(=O)*)N1

Columns and labels:
[1] = system: c-Yes; assay type: cell-based, human; settings: 16HBE14o− on transwell filters, mouse anti–c-Yes (1:100), XZ confocal
Method in brief: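 16HBE14o− clones stably expressing GFP-YAP65 chimeras were selected with G418 and screened by fluorescence and anti-GFP blot. Cells were grown to confluence on transwell filters and fixed in 4% paraformaldehyde. After blocking (milk/BSA/0.1% Triton X-100, 3 h), they were stained with mouse anti-c-Yes (1:100) and fluorescent secondary antiserum, then scanned in XZ by confocal microscopy. At least two independent clones per line were analysed.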

[2] = system: GST-EBP50; experiment: GST-EBP50 affinity resin binding of radiolabeled proteins; parameters: species or system human; settings: in vitro, conclusion from competition and resin binding
Method in brief: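 GST-EBP50 (10 µg) on glutathione agarose was preincubated for 2 h with or without biotinylated C-terminal peptides. Peptides were given at 400 nM, or at increasing concentrations of YAP65 wild-type peptide. Incubation lasted 3 h at 4°C, followed by high-salt (1 M NaCl) and detergent washes. Bound and unbound fractions read by SDS-PAGE and phosphorimaging.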

[3] = system: GST-PDZ2 (PDZ2 of EBP50); experiment: GST-PDZ2 affinity resin binding of radiolabeled protein; parameters: species or system human
Method in brief: (§1)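 GST or GST-EBP50, PDZ1 or PDZ2 fusion (10 µg) was immobilised on glutathione agarose. Binding ran in binding buffer + 0.1% Triton X-100 for 3 h at 4°C. Resin washed three times in TEE/1 M NaCl/1% Triton, then three times in binding buffer/1% Triton. Eluate acetone-precipitated; SDS-PAGE and phosphorimaging; ≥3 repeats.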

[4] = system: GST-PDZ1 (PDZ1 of EBP50); experiment: GST-PDZ1 affinity resin binding of radiolabeled protein; parameters: species or system human; settings: 10 μg; radiolabeled full-length YAP65; 1 M NaCl washes
Method in brief: as §1

[5] = system: GST; experiment: GST control resin binding of radiolabeled protein; settings: 10 μg; radiolabeled full-length YAP65; 1 M NaCl washes
Method in brief: as §1

[6] = system: GST-EBP50; experiment: GST-EBP50 pull-down from 16HBE14o− lysate, Western blot; assay type: binding, human; settings: 10 μg GST-EBP50, 16HBE14o− lysate
Method in brief: (§2)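 Human bronchial epithelial 16HBE14o− cells lysed in RIPA with 250 µM orthovanadate and protease inhibitors, then cleared at 40,000 g. GST or GST fusion protein (10 µg) on glutathione agarose was incubated with lysate (100 µg or ~200 µg) in binding buffer + 0.1% Triton X-100 for 3 h at 4°C. Washes: TEE/1 M NaCl/1% Triton, then binding buffer. Bound protein detected by 10% SDS-PAGE and immunoblot; ≥3 repeats.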

[7] = system: GST; experiment: GST control pull-down from 16HBE14o− lysate, Western blot; assay type: binding; settings: 10 μg GST
Method in brief: as §2

[8] = system: apical membrane of airway epithelial cells; assay type: cell-based, human; settings: 16HBE14o− cells on transwell filters 7–10 d after confluence, confocal
Method in brief: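 Samples were 16HBE14o− filters (7–10 d post-confluence) or primary nasal cultures (air-liquid interface, 40–50 d). Fixation was 4% paraformaldehyde, 5–20 min, room temperature. Blocking used milk/BSA/Triton (16HBE14o−) or 10–20% goat serum (primary). Primary antisera ran 4–12 h: ezrin 1:300, ZO-1 1:200, EBP50 1:500 or 1:200, YAP65 1:300 or 1:200. Primary cultures also got 70 nM FITC-phalloidin. Texas red/FITC secondaries, XZ confocal imaging.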

[9] = system: SH3 domain of c-Src and c-Yes; settings: biochemical assays; ref Sudol 1994; cited from earlier work
[10] = system: GST-PDZ2; experiment: GST-PDZ2 pull-down from 16HBE14o− lysate, Western blot; assay type: binding, human; settings: 10 μg GST-PDZ2, ∼200 μg 16HBE14o− lysate
Method in brief: (§3)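 GST fusion protein (10 μg) immobilized on glutathione agarose and incubated 3 h at 4°C with ~200 μg 16HBE14o− lysate. Lysate made in RIPA with 250 μM orthovanadate and protease inhibitors, cleared at 40,000 g, and diluted in binding buffer + 0.1% Triton X-100. Beads washed in TEE/1 M NaCl/1% Triton, then in binding buffer/1% Triton. Eluates run on SDS-PAGE and Western blotted; each assay run at least three times.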

[11] = system: GST-PDZ1; experiment: GST-PDZ1 pull-down from 16HBE14o− lysate, Western blot; assay type: binding, human; settings: 10 μg GST-PDZ1, ∼200 μg 16HBE14o− lysate
Method in brief: as §3

[12] = system: GST-EBP50; experiment: blot overlay, GST-EBP50; assay type: binding, human; settings: blot overlay assays (not shown)

GFP-YAP65/−4: GFP fused with YAP65 lacking the last four amino acids
c-Yes distribution in cells stably overexpressing the chimera [1]: a significant amount of c-Yes was redistributed to the lateral cell borders

YAP65: Yes-associated protein 65; full-length human, in vitro translated, or endogenous
affinity for EBP50 [2]: appear to bind EBP50 with high affinity | association with GST-PDZ2 ([3]; 10 μg, radiolabeled full-length YAP65, 1 M NaCl washes): associated with GST-EBP50 and GST-PDZ2 of EBP50 | association with GST-PDZ1 [4]: not with GST or GST-PDZ1 | association with GST [5]: not with GST or GST-PDZ1 | association with GST-EBP50 from lysate [6]: bound to the GST-EBP50 beads | association with GST from lysate [7]: not to GST beads | localization of endogenous protein [8]: preferentially accumulated at the apical membrane | binding to SH3 domain of c-Src and c-Yes [9]: bind the SH3 domain of c-Src and c-Yes, although the affinity for c-Yes was greater

c-Yes: nonreceptor tyrosine kinase of the Src family
association with GST-EBP50 from lysate [6]: easily visualized in the bound fraction of GST-EBP50 and GST-PDZ2 affinity resins | association with GST-PDZ2 from lysate [10]: easily visualized in the bound fraction of GST-EBP50 and GST-PDZ2 affinity resins | association with GST-PDZ1 from lysate [11]: no c-Yes was found to associate with GST or with GST-PDZ1 | association with GST from lysate [7]: no c-Yes was found to associate with GST or with GST-PDZ1

YAPwt: the COOH-terminal 10 amino acids of YAP65 (Biotin-SGSGLDKESFLTWL)
binding to GST-EBP50 in blot overlay [12]: bound GST-EBP50 | preferential binding to PDZ2 versus PDZ1 ([3]; GST fusion proteins of PDZ1 and PDZ2, pull-down (Fig. 5 C), discussion statement): preferential binding of YAP65 to PDZ2
